Laboratory results as given in ChEMBL document CHEMBL1132422, “Synthesis and evaluation of 2-amino-9-(1, 3-dihydroxy-2-propoxymethyl)- 6-fluoropurine mono- and diesters as potential prodrugs of ganciclovir” (J Med Chem, 1999).
≈ marks a conversion by molar mass, not a printed value.

Experiments:
[1] = tested on: Rattus norvegicus; experiment: Total amount of Ganciclovir recovered in the urine over a 48 hr period after an oral dose of 0.1 mmol/kg to male SD rat; format: functional
Summary of the method: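 Single oral dose of 0.1 mmol/kg given to two male Sprague-Dawley rats (200-250 g). Urine collected for 48 h in metabolic cages, and total ganciclovir measured by C18 reversed-phase HPLC.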

[2] = tested on: Human betaherpesvirus 5; experiment: In vitro antiviral (HCMV-AD169) activity of the compound (Concentration required to reduce 50% of the plaques) determined by plaque reduction assay.; format: functional, cell-based; conditions: Human betaherpesvirus 5, AD169, HEL 299
Summary of the method: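 Confluent cells infected with about 50 PFU HCMV AD-169 per well, 1 h adsorption at 37 °C, 5% CO2. Inoculum replaced with EMEM containing 2% FBS, 1% methyl cellulose and compound at various concentrations. After 10 days, plaques fixed in methanol, stained with crystal violet and counted. EC50 from probit dose-response; quadruplicate, repeated twice.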

[3] = Compound was tested for solubility in water at 25 degree C; format: ADME; conditions: read-out: S
Summary of the method: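 Saturated aqueous solution of compound; UV absorbance at 245 nm compared against a standard curve to give solubility.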

[4] = tested on: HEL 299; experiment: In vitro cytotoxicity of the compound (Concentration required to reduce OD value by 50%) in human embryonic lung fibroblast(HEL 299) cells determined by MTT assay.; format: functional
Summary of the method: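 HEL 299 cells seeded at 1 × 10^4 cells/well in EMEM and grown 24 h, then exposed to compound at various concentrations for 4 days at 37 °C, 5% CO2. MTT added for 4 h, formazan dissolved in DMSO, OD read at 540 nm. CC50 from probit dose-response; quadruplicate, repeated twice.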

[5] = Compound was tested for its half life period at pH 6.0 using Sodium phosphate buffer; format: ADME
Summary of the method: (§1)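 Compound incubated in buffer (HCl/NaCl at pH 1.2; sodium phosphate at pH 6.0, 7.4, 8.0), sampled and analysed by C18 reversed-phase HPLC. Gradient: 10 min 100% 0.1% phosphoric acid, 25 min linear to 45% of 80% MeCN/0.1% phosphoric acid, then 4 min isocratic, at 1 mL/min. UV detection at 245 nm. Half-life derived from remaining parent compound.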

[6] = Compound was tested for its half life period at pH 8.0 using Sodium phosphate buffer; format: ADME; summary of the method: as §1
[7] = Compound was tested for its half life period at pH 1.2 using HCl/NaCl buffer; format: ADME; summary of the method: as §1
[8] = Compound was tested for its half life period at pH 7.4 using Sodium phosphate buffer; format: ADME; summary of the method: as §1

SMILES	EC50 [2]	solubility [3]	half-life [5]	half-life [6]	half-life [7]	half-life [8]	Ganciclovir recovered in urine over 48 h (% of dose) [1]	CC50 [4]	Dose [1]
Nc1nc2c(ncn2COC(CO)CO)c(=O)[nH]1 [GANCICLOVIR]	0.63 µM	4300 µg/mL (≈ 16.8 mM)					3%	> 100 µM	
CC(C)C(=O)OCC(CO)OCn1cnc2c(F)nc(N)nc21 (configuration not stated)	> 100 µM	5700 µg/mL (≈ 17.4 mM)	56 days	336 h	1.08 h	768 h	45%	> 100 µM	
CC(=O)OCC(CO)OCn1cnc2c(F)nc(N)nc21 (configuration not stated)	> 100 µM	44400 µg/mL (≈ 148 mM)	56 days	168 h	1.02 h	336 h	29%	> 100 µM	
CCC(=O)OCC(CO)OCn1cnc2c(F)nc(N)nc21 (configuration not stated)	> 100 µM	19000 µg/mL (≈ 60.6 mM)	37 days	168 h	1 h	408 h		> 100 µM	39%
CC(C)OCC(COC(C)C)OCn1cnc2cnc(N)nc21 [ROCICLOVIR]							14%		

Second part, led by results:

EC50 [2]	solubility [3]	half-life [5]	half-life [6]	half-life [7]	half-life [8]	SMILES	Ganciclovir recovered in urine over 48 h (% of dose) [1]	CC50 [4]	Dose [1]
> 100 µM	19400 µg/mL (≈ 59.3 mM)	51 days	288 h	1.15 h	504 h	CCCC(=O)OCC(CO)OCn1cnc2c(F)nc(N)nc21 (configuration not stated)	41%	> 100 µM	
> 100 µM	400 µg/mL (≈ 1.01 mM)	29 days	120 h	1.23 h	168 h	CC(C)C(=O)OCC(COC(=O)C(C)C)OCn1cnc2c(F)nc(N)nc21	42%	> 100 µM	
> 100 µM	600 µg/mL (≈ 1.51 mM)	39 days	96 h	1.08 h	264 h	CCCC(=O)OCC(COC(=O)CCC)OCn1cnc2c(F)nc(N)nc21	35%	> 100 µM	
> 100 µM	4200 µg/mL (≈ 12.3 mM)	30 days	72 h	1.03 h	192 h	CC(=O)OCC(COC(C)=O)OCn1cnc2c(F)nc(N)nc21	41%	> 100 µM	
> 100 µM	11300 µg/mL (≈ 43.9 mM)	107 days	720 h	1.03 h	1660 h	Nc1nc(F)c2ncn(COC(CO)CO)c2n1	8%	> 100 µM	
> 100 µM	700 µg/mL (≈ 1.9 mM)	35 days	48 h	1.38 h	168 h	CCC(=O)OCC(COC(=O)CC)OCn1cnc2c(F)nc(N)nc21	35%	> 100 µM	
